Results: ChEMBL document CHEMBL4118033, “Total Synthesis, Configuration Assignment, and Cytotoxic Activity Evaluation of Protulactone A” (J Nat Prod, 2017)
Active and inactive are the calls of the source.

Experiments:
Type in all cases: functional, cell-based
SK-OV-3 = assay: Antiproliferative activity against human SKOV3 cells at 10 uM incubated for 48 hrs by sulforhodamine B assay
Method in brief: (§1)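 Run by the NCI Developmental Therapeutics Program (Division of Cancer Treatment and Diagnosis) as part of the NCI60 human tumour cell line panel screen. Each compound was tested at a single dose of 10 μM. Results are reported as one-dose mean graphs.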

SNB-19 = assay: Antiproliferative activity against human SNB19 cells at 10 uM incubated for 48 hrs by sulforhodamine B assay; method in brief: as §1
MCF7 = assay: Antiproliferative activity against human MCF7 cells at 10 uM incubated for 48 hrs by sulforhodamine B assay; method in brief: as §1
HOP-62 = assay: Antiproliferative activity against human HOP62 cells at 10 uM incubated for 48 hrs by sulforhodamine B assay; method in brief: as §1
HOP-92 = assay: Antiproliferative activity against human HOP92 cells at 10 uM incubated for 48 hrs by sulforhodamine B assay; method in brief: as §1
HT-29 = assay: Antiproliferative activity against human HT-29 cells at 10 uM incubated for 48 hrs by sulforhodamine B assay; method in brief: as §1
SF-539 = assay: Antiproliferative activity against human SF539 cells at 10 uM incubated for 48 hrs by sulforhodamine B assay; method in brief: as §1
U-251 = assay: Antiproliferative activity against human U251 cells at 10 uM incubated for 48 hrs by sulforhodamine B assay
Method in brief: (§2)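 Run by the NCI Developmental Therapeutics Program (Division of Cancer Treatment and Diagnosis) as part of the NCI60 human tumour cell line panel. Each compound was tested in vitro at a single dose of 10 μM, and the data are reported as one-dose mean graphs across the panel.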

HL-60(TB) = assay: Antiproliferative activity against human HL-60(TB) cells at 10 uM incubated for 48 hrs by sulforhodamine B assay
Method in brief: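 Tested within the NCI60 cancer cell line panel screen run by the Developmental Therapeutics Program (Division of Cancer Treatment and Diagnosis, National Cancer Institute). Each stereoisomer was given at a single dose of 10 μM. Results are reported as one-dose mean graphs.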

NCI-H460 = assay: Antiproliferative activity against human NCI-H460 cells at 10 uM incubated for 48 hrs by sulforhodamine B assay; method in brief: as §1
ACHN = assay: Antiproliferative activity against human ACHN cells at 10 uM incubated for 48 hrs by sulforhodamine B assay; method in brief: as §1
T47D = assay: Antiproliferative activity against human T47D cells at 10 uM incubated for 48 hrs by sulforhodamine B assay; method in brief: as §2
RXF 393 = assay: Antiproliferative activity against human RXF393 cells at 10 uM incubated for 48 hrs by sulforhodamine B assay; method in brief: as §1
A498 = assay: Antiproliferative activity against human A498 cells at 10 uM incubated for 48 hrs by sulforhodamine B assay; method in brief: as §1
SW-620 = assay: Antiproliferative activity against human SW620 cells at 10 uM incubated for 48 hrs by sulforhodamine B assay; method in brief: as §2
NCI-H322M = assay: Antiproliferative activity against human NCI-H322M cells at 10 uM incubated for 48 hrs by sulforhodamine B assay; method in brief: as §1
COLO 205 = assay: Antiproliferative activity against human COLO205 cells at 10 uM incubated for 48 hrs by sulforhodamine B assay; method in brief: as §1
HCT-116 = assay: Antiproliferative activity against human HCT116 cells at 10 uM incubated for 48 hrs by sulforhodamine B assay; method in brief: as §1
RPMI-8226 = assay: Antiproliferative activity against human RPMI8226 cells at 10 uM incubated for 48 hrs by sulforhodamine B assay; method in brief: as §1
CCRF-CEM = assay: Antiproliferative activity against human CCRF-CEM cells at 10 uM incubated for 48 hrs by sulforhodamine B assay; method in brief: as §1
SK-MEL-2 = assay: Antiproliferative activity against human SK-MEL-2 cells at 10 uM incubated for 48 hrs by sulforhodamine B assay; method in brief: as §1
SK-MEL-28 = assay: Antiproliferative activity against human SK-MEL-28 cells at 10 uM incubated for 48 hrs by sulforhodamine B assay; method in brief: as §1
Malme-3M = assay: Antiproliferative activity against human MALME-3M cells at 10 uM incubated for 48 hrs by sulforhodamine B assay; method in brief: as §1
OVCAR-4 = assay: Antiproliferative activity against human OVCAR4 cells at 10 uM incubated for 48 hrs by sulforhodamine B assay; method in brief: as §1
SNB-75 = assay: Antiproliferative activity against human SNB75 cells at 10 uM incubated for 48 hrs by sulforhodamine B assay; method in brief: as §2
SF-268 = assay: Antiproliferative activity against human SF268 cells at 10 uM incubated for 48 hrs by sulforhodamine B assay; method in brief: as §1
HCC 2998 = assay: Antiproliferative activity against human HCC2998 cells at 10 uM incubated for 48 hrs by sulforhodamine B assay; method in brief: as §1
CAKI-1 = assay: Antiproliferative activity against human Caki1 cells at 10 uM incubated for 48 hrs by sulforhodamine B assay; method in brief: as §1
OVCAR-5 = assay: Antiproliferative activity against human OVCAR5 cells at 10 uM incubated for 48 hrs by sulforhodamine B assay; method in brief: as §1
MDA-MB-468 = assay: Antiproliferative activity against human MDA-MB-468 cells at 10 uM incubated for 48 hrs by sulforhodamine B assay; method in brief: as §1
IGROV-1 = assay: Antiproliferative activity against human IGROV1 cells at 10 uM incubated for 48 hrs by sulforhodamine B assay; method in brief: as §1
PC-3 = assay: Antiproliferative activity against human PC3 cells at 10 uM incubated for 48 hrs by sulforhodamine B assay; method in brief: as §1
LOX IMVI = assay: Antiproliferative activity against human LOXIMVI cells at 10 uM incubated for 48 hrs by sulforhodamine B assay; method in brief: as §1
OVCAR-8 = assay: Antiproliferative activity against human OVCAR8 cells at 10 uM incubated for 48 hrs by sulforhodamine B assay; method in brief: as §1
UACC-62 = assay: Antiproliferative activity against human UACC62 cells at 10 uM incubated for 48 hrs by sulforhodamine B assay; method in brief: as §2
K562 = assay: Antiproliferative activity against human K562 cells at 10 uM incubated for 48 hrs by sulforhodamine B assay; method in brief: as §1
DU-145 = assay: Antiproliferative activity against human DU145 cells at 10 uM incubated for 48 hrs by sulforhodamine B assay; method in brief: as §1
SN12C = assay: Antiproliferative activity against human SN12C cells at 10 uM incubated for 48 hrs by sulforhodamine B assay; method in brief: as §1
SF-295 = assay: Antiproliferative activity against human SF295 cells at 10 uM incubated for 48 hrs by sulforhodamine B assay; method in brief: as §1
NCI-H23 = assay: Antiproliferative activity against human NCI-H23 cells at 10 uM incubated for 48 hrs by sulforhodamine B assay; method in brief: as §1
MDA-MB-435 = assay: Antiproliferative activity against human MDA-MB-435 cells at 10 uM incubated for 48 hrs by sulforhodamine B assay; method in brief: as §1
NCI-H226 = assay: Antiproliferative activity against human NCI-H226 cells at 10 uM incubated for 48 hrs by sulforhodamine B assay; method in brief: as §1
KM12 = assay: Antiproliferative activity against human KM12 cells at 10 uM incubated for 48 hrs by sulforhodamine B assay; method in brief: as §1
NCI/ADR-RES = assay: Antiproliferative activity against human NCI/ADR-RES cells at 10 uM incubated for 48 hrs by sulforhodamine B assay; method in brief: as §1

Measured: Activity

CC(=O)O[C@H](C)[C@@H]1O[C@@H]2CC(=O)O[C@@H]2[C@H]1O
inactive: all assays above

CC(=O)O[C@@H](C)[C@H]1O[C@H]2CC(=O)O[C@H]2[C@@H]1O
inactive: all assays above

CC(=O)O[C@@H](C)[C@@H]1O[C@@H]2CC(=O)O[C@@H]2[C@H]1O
inactive: all assays above

CC(=O)O[C@H](C)[C@H]1O[C@H]2CC(=O)O[C@H]2[C@@H]1O
inactive: all assays above
